The entries come from a sample that favours hits as a whole.
E-sel inducer = E-selectin induction in HUVECs, primary screen, imaging, HUVEC, immunofluorescence imaging, single point | P16581 | normalized: neutral wells 0, TNF-alpha wells 100 | hit rate 0.37% among 260,000 | activation, % at 7.58 µM;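 active means mean E-selectin-positive cell signal at least 10% of the positive control, reached in at least 60% of replicates, without over 20% cell loss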
Target sequence (P16581 whole entry, looked up): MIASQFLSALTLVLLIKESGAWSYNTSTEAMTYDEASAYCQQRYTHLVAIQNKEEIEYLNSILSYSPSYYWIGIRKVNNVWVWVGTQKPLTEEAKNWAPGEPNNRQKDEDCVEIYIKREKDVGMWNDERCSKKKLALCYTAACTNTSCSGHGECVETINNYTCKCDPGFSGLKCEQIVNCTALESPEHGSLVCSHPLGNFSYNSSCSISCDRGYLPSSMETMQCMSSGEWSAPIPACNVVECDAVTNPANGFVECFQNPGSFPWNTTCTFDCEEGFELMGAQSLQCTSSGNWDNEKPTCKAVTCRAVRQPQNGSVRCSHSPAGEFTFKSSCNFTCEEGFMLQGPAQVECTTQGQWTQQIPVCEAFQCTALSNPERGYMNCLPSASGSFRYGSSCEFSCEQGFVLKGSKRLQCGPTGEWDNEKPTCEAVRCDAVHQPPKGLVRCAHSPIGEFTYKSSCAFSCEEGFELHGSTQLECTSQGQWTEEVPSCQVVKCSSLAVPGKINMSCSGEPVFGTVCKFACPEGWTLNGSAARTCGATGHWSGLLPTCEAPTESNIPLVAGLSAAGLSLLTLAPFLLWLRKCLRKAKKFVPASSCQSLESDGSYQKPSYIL
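Test system: HUVEC; input: 3,000 HUVEC/well; measured by: immunofluorescence imaging; read-out: % PE-positive cells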
* marks the source's active call; other numbers are inactive results; ! = not active in a repeat.

SMILES | E-sel inducer
Cn1c(CNS(=O)(=O)c2cccc(Cl)c2)cc(=O)n(C)c1=O | 0
CO[C@H]1CC[C@@H]2CCOc3c(C#N)cccc3C(=O)N(C)[C@H](C)C(=O)N(C)C[C@@H]1O2 | 0
Cc1noc(C)c1S(=O)(=O)Nc1ccc2c(c1)C(=O)N([C@@H](C)CO)C[C@@H](C)[C@@H](CN(C)Cc1ccncc1)O2 | -3
Cc1ccc(-c2c(C(=O)O)c(C(=O)O)c3n2CCC3)cc1 | 0
CC(C)NC(=O)N(C)C[C@H]1Oc2c(NS(=O)(=O)c3ccc(F)cc3)cccc2C(=O)N([C@@H](C)CO)C[C@@H]1C | 0
CN(C)C(=O)c1ccc(-c2ccc([C@H]3[C@@H](C#N)N(C(=O)Cc4ccccn4)[C@H]3CO)cc2)cc1 | 0
CCc1cc2c(=O)[nH]c(-c3ccncc3)nc2s1 | -1
C[C@H](CO)N1C[C@H](C)[C@H](CN(C)C(=O)Nc2ccc3c(c2)OCO3)Oc2c(NS(=O)(=O)c3ccc(Cl)cc3)cccc2C1=O | 50*
COc1ccc(CN(C)C[C@H]2Oc3ccc(NC(=O)CCCN(C)C)cc3C(=O)N([C@H](C)CO)C[C@H]2C)cc1 | 35*
COc1ccc(C(=O)NC(=S)Nc2ccc(CN3CCCCC3)cc2)cc1Cl | 0
COc1ccc(S(=O)(=O)Nc2ccc3c(c2)C(=O)N([C@H](C)CO)C[C@H](C)[C@H](CN(C)S(=O)(=O)c2ccc(C)cc2)O3)cc1 | 0
Cc1noc(C)c1NC(=O)N(C)C[C@@H]1Oc2ccc(NC(=O)Cn3cnnn3)cc2C(=O)N([C@@H](C)CO)C[C@@H]1C | 103*
CCCCCCOc1ccc(C(=O)O)cc1 | 0
COc1ccc(C#Cc2ccc3c(c2)O[C@@H](CN(C)C(=O)Nc2cccc(OC)c2)[C@H](C)CN([C@@H](C)CO)S3(=O)=O)cc1 | 35*
CO[C@@H]1CN(C)C(=O)c2cc(NC(=O)c3cccc(Oc4ccccc4)c3)ccc2OC[C@@H](C)NC[C@H]1C | 0
COc1ccc2c3c([nH]c2c1)[C@@H](CO)N(C(=O)Cc1ccccc1)CC31CN(C(=O)Cc2ccccc2)C1 | 0
CC(C)CC#Cc1ccc2c(c1)O[C@@H](CN(C)Cc1ccncc1)[C@@H](C)CN([C@@H](C)CO)S2(=O)=O | 1
C[C@H]1CN([C@@H](C)CO)C(=O)Cc2cc(NC(=O)c3ccncc3)ccc2O[C@H]1CN(C)C | 1
COCC(=O)Nc1ccc2c(c1)[C@H]1C[C@H](CC(=O)NCc3ccc4c(c3)OCO4)O[C@@H](CO)[C@H]1O2 | 1
CCOc1ccc(CCNS(=O)(=O)c2ccc3c(c2)NC(=O)CO3)cc1OCC | 0
COc1cc(C(=O)N/N=C/c2ccc3c(c2)c2ccccc2n3C)ccc1O | 1
CC1=NN(C(N)=S)C(=O)C1N=Nc1ccccc1 (configuration not stated) | 5
Cc1noc(C)c1NC(=O)N(C)C[C@H]1Oc2ccc(NS(=O)(=O)c3cccs3)cc2C(=O)N([C@H](C)CO)C[C@@H]1C | 255*!
O=C(C[C@H]1C=C[C@H](NC(=O)C2CC2)[C@H](CO)O1)NCCCN1CCOCC1 | 6
COc1ccc(NC(=O)N(C)C[C@H]2Oc3ccc(NC(=O)Cc4ccccc4)cc3CC(=O)N([C@@H](C)CO)C[C@@H]2C)cc1 | 2
SMILES | E-sel inducer
COc1ccc(NC(=O)N(C)C[C@@H]2Oc3ccc(NC(=O)Cc4ccccc4)cc3CC(=O)N([C@@H](C)CO)C[C@@H]2C)cc1 | -6
COc1ccc(NC(=O)N(C)C[C@@H]2Oc3ccc(NC(=O)Nc4ccccc4)cc3C(=O)N([C@@H](C)CO)C[C@H]2C)cc1 | 0
COC(=O)C[C@@H]1CC[C@H]2[C@H](COc3ccc(NC(=O)Nc4cc(C)cc(C)c4)cc3C(=O)N2C)O1 | 0
C[C@H](CO)N1C[C@H](C)[C@H](CN(C)C(=O)NC2CCCCC2)Oc2ccc(N(C)C)cc2C1=O | -2
Cc1noc(C)c1NC(=O)Nc1ccc2c(c1)C(=O)N([C@@H](C)CO)C[C@H](C)[C@@H](CN(C)C(=O)NC1CCCCC1)OCCCC[C@H](C)O2 | 0
O=C(CN1CCOCC1)N[C@@H]1CC[C@@H](CCn2cc(C3CC3)nn2)O[C@H]1CO | 0
COc1ccccc1-c1cn(CC[C@@H]2CC[C@H](NC(=O)c3ccccc3F)[C@@H](CO)O2)nn1 | 0
O=C(COC(=O)c1ccc(-n2cnnn2)cc1)c1ccc(Br)cc1 | 27*
Cc1noc(C)c1NC(=O)N(C)C[C@H]1Oc2ccc(NC(=O)Nc3ccc(C(F)(F)F)cc3)cc2CC(=O)N([C@@H](C)CO)C[C@H]1C | -5
Cc1ccccc1C(=O)N1CCC(C(=O)Nc2ccc(S(=O)(=O)N3C(C)CCCC3C)cc2)CC1 (configuration not stated) | 0
COc1ccc(S(=O)(=O)N(C)C[C@H]2Oc3ccc(NC(=O)Cc4cn(C)c5ccccc45)cc3C(=O)N([C@@H](C)CO)C[C@H]2C)cc1 | 0
CC(C)CC#Cc1cnc2c(c1)C(=O)N([C@H](C)CO)C[C@@H](C)[C@H](CN(C)C(=O)c1ccc3c(c1)OCO3)O2 | 74*
Cc1cccc(C)c1NC(=O)C1C(c2ccc3c(c2)OCO3)=Nc2ccccc2N1C(=O)c1ccccn1 (configuration not stated) | 119*
Cc1noc(C)c1NC(=O)N(C)C[C@@H]1Oc2ccc(NC(=O)Cn3cnnn3)cc2C(=O)N([C@@H](C)CO)C[C@H]1C | -5
COCC(=O)N1CCC2(CC1)CN(Cc1ccccn1)[C@H](CO)c1[nH]c3cc(OC)ccc3c12 | 0
COC(=O)C[C@H]1C=C[C@@H](NC(=O)Nc2ccc(C(F)(F)F)cc2)[C@H](CO)O1 | 0
CCS(=O)(=O)N1CCCCN2[C@H](CO)[C@@H](c3ccc(-c4ccc(C(=O)N(C)C)cc4)cc3)[C@@H]2C1 | 0
C[C@H]1CN([C@@H](C)CO)C(=O)Cc2cc(NS(=O)(=O)c3ccc(F)cc3)ccc2O[C@@H]1CN(C)C(=O)Nc1cccc2ccccc12 | 0
CCOc1ccc(N(C(=O)CNC(=O)c2ccco2)C(C(=O)NC2CCCC2)c2cccnc2)cc1 (configuration not stated) | 15
CCCN(C)C[C@@H]1Oc2ncc(-c3ccccc3)cc2C(=O)N([C@H](C)CO)C[C@@H]1C | 90*
Cc1ccc(S(=O)(=O)Nc2ccc3c(c2)C(=O)N([C@H](C)CO)C[C@@H](C)[C@H](CN(C)C(=O)Nc2ccccc2)OCCCC[C@H](C)O3)cc1 | 0
O=C(NC(O)C(=O)c1ccccc1)c1ccccn1 (configuration not stated) | 50*
CC(Sc1ncnc2sc(-c3ccccc3)cc12)C(=O)NCC1CCCO1 (configuration not stated) | -2
Cc1noc(C)c1S(=O)(=O)Nc1ccc2c(c1)C(=O)N([C@H](C)CO)C[C@H](C)[C@H](CN(C)Cc1ccc(C(=O)O)cc1)O2 | -2
CC(C)CC#Cc1ccc2c(c1)O[C@H](CN(C)C(=O)c1ccccc1)[C@H](C)CN([C@@H](C)CO)S2(=O)=O | 85*
